For data set [1], the target named is Human immunodeficiency virus type 1 integrase (Human immunodeficiency virus 1, UniProt Q7ZJM1). Description: Inhibition of HIV1 integrase strand transfer activity.
Data set [2] is described as follows: Clearance in Sprague-Dawley rat at 1 mg/kg, iv after 4 hrs. It is filed as ADME, organism-based. The settings on record: in vivo. In outline: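 Male Sprague-Dawley rats given 1 mpk IV in PEG400/ethanol (90:10); blood sampled at 5 and 30 min and 1, 2 and 4 h post-dose; clearance from plasma profile.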
Data set [3] is described as follows: Aqueous solubility of the compound. In kind it is physicochemical. The procedure, abridged:
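Aqueous solubility measured at pH 2.3, 6.1, 7.3 and 8.5, in µg/mL.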

Some results are limits rather than exact numbers.

Human immunodeficiency virus type 1 integrase, sequence (Q7ZJM1 whole entry): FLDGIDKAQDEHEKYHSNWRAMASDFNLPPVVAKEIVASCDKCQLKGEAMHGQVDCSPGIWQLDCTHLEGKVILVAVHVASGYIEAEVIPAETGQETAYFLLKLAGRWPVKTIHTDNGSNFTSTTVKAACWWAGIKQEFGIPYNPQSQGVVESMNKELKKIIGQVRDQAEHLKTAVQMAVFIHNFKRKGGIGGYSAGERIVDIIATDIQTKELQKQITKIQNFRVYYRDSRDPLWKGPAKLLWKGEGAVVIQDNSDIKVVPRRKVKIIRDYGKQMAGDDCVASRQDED

Compound `CN(C)S(=O)(=O)c1c(CNC(=O)c2nc3n(c(=O)c2O)CCOC3(C)C)ccc(F)c1F` came in with a half-inhibitory concentration (IC50) in data set [1] of 10 nM. Also, the clearance in data set [2] was 62 mL/min/kg.

Turning to `O=C(NCc1ccc(F)cc1N1CCCCS1(=O)=O)c1nc2n(c(=O)c1O)CCCC21CCCC1`, in data set [3], the solubility was at most 5 µg/mL. In data set [1], the IC50 was found to be 5 nM.

What is called IC50 is the concentration that gives 50% inhibition. A high value points to lower potency. In general, clearance refers to the volume of plasma or blood freed of the substance per unit of time. In general, solubility refers to the dissolved amount per volume that the medium holds. Lower therefore signals a poorly soluble substance.

Source of the values: ChEMBL document CHEMBL4118197, “The discovery and preclinical evaluation of BMS-707035, a potent HIV-1 integrase strand transfer inhibitor” (Bioorg Med Chem Lett, 2018).
